Source: ChEMBL document CHEMBL1153333, “Structure-activity relationship studies of curcumin analogues” (Bioorg Med Chem Lett, 2009)

Experiments:
[1] = tested on: LNCaP; test: Antiproliferative activity against human LNCAP cells after 72 hrs by MTT assay; assay type: functional, cell-based
[2] = tested on: MCF7; test: Antiproliferative activity against human MCF7 cells after 72 hrs by MTT assay; assay type: functional, cell-based; conditions: MCF7, 72 h
[3] = tested on: PC-3; test: Antiproliferative activity against human PC3 cells after 72 hrs by MTT assay; assay type: functional, cell-based; conditions: PC-3, 72 h
[4] = tested on: MDA-MB-231; test: Antiproliferative activity against human MDA-MB-231 cells after 72 hrs by MTT assay; assay type: functional, cell-based; conditions: MDA-MB-231, 72 h
[5] = tested on: LNCaP; test: Ratio of IC50 for human MCF10A cells to IC50 for human LNCAP cells
Procedure, shortened: (§1)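 Selectivity ratio is the IC50 on non-malignant MCF-10A cells divided by the IC50 on the cancer cell line.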

[6] = tested on: MDA-MB-231; test: Ratio of IC50 for human MCF10A cells to IC50 for human MDA-MB-231 cells; procedure, shortened: as §1
[7] = tested on: MCF-10A; test: Ratio of IC50 for human MCF10A cells to IC50 for human PC3 cells; procedure, shortened: as §1
[8] = Antiproliferative activity against human MCF10A cells after 72 hrs by MTT assay; assay type: cell-based; conditions: MCF-10A
Procedure, shortened: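 Spontaneously immortalized, non-malignant human mammary epithelial MCF-10A cells were exposed to compounds for 72 h. Viability was read by MTT assay, and IC50 was taken from that read-out.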

[9] = tested on: MCF7; test: Ratio of IC50 for human MCF10A cells to IC50 for human MCF7 cells; procedure, shortened: as §1

Row | SMILES | IC50 [1] [µM] | IC50 [2] [µM] | IC50 [3] [µM] | IC50 [4] [µM] | Ratio IC50 [5] | Ratio IC50 [6] | Ratio IC50 [7] | IC50 [8] [µM] | Ratio IC50 [9]
1 | O=C(/C=C/c1ccc(O)cc1)/C=C/c1ccc(O)cc1 | 5.8 | 6.9 | 9.5 | 3.9 |  |  |  |  | 
2 | COc1ccc(/C=C/C(=O)/C=C(O)/C=C/c2ccc(OC)c(O)c2)cc1O | > 40 | > 40 | > 40 | > 40 |  |  |  |  | 
3 | COc1cc(/C=C/c2cc(/C=C/c3ccc(O)c(OC)c3)n(C)n2)ccc1O | 12.1 | 15.8 | 16.2 | 20.4 |  |  |  |  | 
4 | COc1cccc(/C=C/C(=O)/C=C(O)/C=C/c2cccc(OC)c2)c1 | 34.7 | 25.9 | 40 | 31.9 |  |  |  |  | 
5 | COc1cc(/C=C/C(O)=C/C(=O)/C=C/c2ccc(OS(N)(=O)=O)c(OC)c2)ccc1O | 20 | 15.1 | 19.3 | 14.3 |  |  |  |  | 
6 | COc1cc(/C=C/C(=O)/C=C(O)/C=C/c2cc(OC)c(OS(N)(=O)=O)c(OC)c2)cc(OC)c1OS(N)(=O)=O | 10.4 | 4.7 | 13.1 | 5.5 |  |  |  |  | 
7 | COc1ccc(/C=C/C(=O)/C=C(O)/C=C/c2ccc(OC)c(OS(N)(=O)=O)c2)cc1OS(N)(=O)=O | 7.7 | 5.5 | 7.4 | 6.5 |  |  |  |  | 
8 | COc1cc(/C=C/C(=O)/C=C(O)/C=C/c2ccc(OS(N)(=O)=O)c(OC)c2)ccc1OS(N)(=O)=O | 5.9 | 5.5 | 7.5 | 3.1 |  |  |  |  | 
9 | CC(=O)Oc1ccc(/C=C/C(=O)/C=C(O)/C=C/c2ccc(OC(C)=O)c(OC(C)=O)c2)cc1OC(C)=O | 20.2 | 17.8 | 12.9 | 12.3 |  |  |  |  | 
10 | O=C(/C=C/c1ccc(O)cc1)CC(=O)/C=C/c1ccc(O)cc1 [BISDEMETHOXYCURCUMIN] | 19.7 | 24.3 | 27.3 | 21.9 |  |  |  |  | 
11 | COc1cc(/C=C/C(=O)CC(=O)/C=C/c2ccc(O)c(OC)c2)ccc1O [CURCUMIN] | 19.6 | 21.5 | 19.8 | 25.6 |  |  |  | 30.1 | 
12 | COc1cc(/C=C/C(O)=C/C(=O)/C=C/c2ccc(OC)c(OC)c2)ccc1O [METHYLCURCUMIN] | 6.8 | 15.4 | 20.9 | 7.2 |  |  |  |  | 

Now those with a lower IC50 [1], led by results:

Row | IC50 [1] [µM] | IC50 [2] [µM] | IC50 [3] [µM] | IC50 [4] [µM] | SMILES | Ratio IC50 [5] | Ratio IC50 [6] | Ratio IC50 [7] | IC50 [8] [µM] | Ratio IC50 [9]
13 | 2.7 | 2.4 | 3.9 | 2.8 | COc1cc(/C=C/C(=O)/C=C/c2ccc(O)c(OC)c2)ccc1O |  |  |  |  | 
14 | 2.2 | 2.5 | 2.9 | 1.6 | COc1ccc(/C=C/C(=O)/C=C/c2ccc(OC)c(OC)c2)cc1OC |  |  |  |  | 
15 | 0.5 | 0.4 | 2.1 | 0.6 | COc1cc(OC)c(/C=C/C(=O)/C=C/c2c(OC)cc(OC)cc2OC)c(OC)c1 | 25 | 25 | 25 | > 50 | 25
16 | 2.5 | 1.7 | 3.6 | 2.7 | COc1cc(/C=C/C(=O)/C=C/c2cc(OC)c(O)c(OC)c2)cc(OC)c1O |  |  |  |  | 
17 | 5.1 | 3.5 | 5.1 | 4.2 | NS(=O)(=O)Oc1ccc(/C=C/C(=O)/C=C/c2ccc(OS(N)(=O)=O)cc2)cc1 |  |  |  |  | 
18 | 2.6 | 2.9 | 5.9 | 3.1 | COc1ccc(/C=C/C(=O)/C=C/c2ccc(OC)c(O)c2)cc1O |  |  |  |  | 
19 | 1.7 | 2.4 | 4.6 | 2.4 | COc1cc(OC)c(OC)cc1/C=C/C(=O)/C=C/c1cc(OC)c(OC)cc1OC | >=5 | >=5 | >=5 | > 50 | >=5
20 | 2.4 | 6.6 | 6.1 | 1.7 | COc1cc(/C=C/C(=O)/C=C/c2ccc(OS(N)(=O)=O)c(OC)c2)ccc1OS(N)(=O)=O |  |  |  |  | 
21 | 1.9 | 1.5 | 2.4 | 0.6 | COc1cc(/C=C/C(=O)/C=C/c2cc(OC)c(OS(N)(=O)=O)c(OC)c2)cc(OC)c1OS(N)(=O)=O |  |  |  |  | 
22 | 2.1 | 2.7 | 2.5 | 1.5 | COc1cc(/C=C/C(=O)/C=C/c2cc(OC)cc(OC)c2)cc(OC)c1 | >=5 | >=5 | >=5 | > 50 | >=5
23 | 3.4 | 5.9 | 5.6 | 6.6 | COc1cc(/C=C/c2cc(/C=C/c3ccc(O)c(OC)c3)[nH]n2)ccc1O [CURCUMIN PYRAZOLE] | >=5 | >=5 | >=5 | > 50 | >=5
24 | 3.9 | 5.4 | 5.9 | 4.9 | COc1ccc(/C=C/C(=O)/C=C(O)/C=C/c2ccc(OC)c(OC)c2)cc1OC [DIMETHYLCURCUMIN] |  |  |  | 31.5 | 
